# In the library only some 2.1% were active in any assay of this set; here they are far more common.
# Autophagy mod: modulators of autophagy; calls only at 10 µM (by protocol); MEF GFP-LC3 puncta imaging; test concentration mostly 10 µM; AID 463193; 190,000 compounds, 0.98% hits;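 active = percentage of spot-positive cells more than 3 SD above its plate mean, without a fluorescence outlier flag or 80% toxicity; inconclusive = no clear call, values can overlap the other calls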;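 also: spot-positive cell cutoff set from DMSO-treated cells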
# Insulin prom inh: TRM-6 insulin promoter activity inhibition | TRM-6 cells (human fetal islet line), insulin promoter-eGFP reporter, imaging; reporter expression induced with tamoxifen | inhibition, % at 2 µM | 130,000 compounds, 0.9% hits | AID 1273;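 active = inhibition above the mean plus 3 SD, with well images judged a real hit on visual review, cut at about 60% in these data, passing the limit was not always enough; inconclusive = inhibition over the cutoff but images rejected on review; inactive = inhibition not above the cutoff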
# RBBP9 inhibitor: human RBBP9 hydrolase inhibition | O75884 | recombinant RBBP9, FP-Rh probe fluorescence polarization | inhibition, % at 7.94 µM | 220,000 compounds, 0.2% hits | AID 1515;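 active = inhibition above the campaign mean of all tested compounds plus 3 SD, cut at about 14% in these data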;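 also: plate controls were DMSO wells with RBBP9 for no effect and wells lacking RBBP9 protein for full effect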
# Target sequence (O75884 whole entry, looked up): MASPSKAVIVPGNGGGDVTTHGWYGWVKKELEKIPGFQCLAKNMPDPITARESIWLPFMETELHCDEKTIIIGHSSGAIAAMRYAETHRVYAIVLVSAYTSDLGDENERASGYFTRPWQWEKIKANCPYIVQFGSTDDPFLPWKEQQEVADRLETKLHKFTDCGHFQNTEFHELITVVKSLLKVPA
#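 Test system: recombinant human RBBP9. Quantity: 2.5 µM RBBP9 dispensing solution, before mixing. Detection: FP readout at 525/598 nm. Reagent: Serine-hydrolase probe FP-Rh, 375 nM pre-mixing. Measure: % inhibition. Control set: DMSO-treated enzyme wells and wells lacking RBBP9. Buffer or medium: Tris-NaCl-Pluronic buffer, pH 8.0. Times: preincubation 30 min plus labeling 45 min at 25 °C.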
# PKD1 inh: inhibitors of human PKD1 kinase. Q15139. PKD1 kinase fluorescence polarization assay. inhibition, % (no concentration beside the values). 200,000 compounds, 0.056% hits; in the data active = inhibition above about 50%
# Insulin prom up: MIN6 insulin promoter up-regulation; MIN6 insulin promoter-GFP reporter, high-content imaging; stronger effect = higher value; z-score at 5 µM; 190,000 compounds, 0.3% hits;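 active = z-score above 3 at 5 µM with at least 500 cells counted in the well; inconclusive = wells under 500 cells, flagged as cytotoxic or low count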
# Arbovirus inh: antivirals against arbovirus infection; arbovirus infection cell-based antiviral screen; inhibition, % at 10 µM; 200,000 compounds, 0.37% hits; in the data active = inhibition above about 30%
# The depositor's hits bear a star; i = inactive; ? = inconclusive; . = no result given; + = active, no number.
SMILES,Autophagy mod,Insulin prom inh,RBBP9 inhibitor,PKD1 inh,Insulin prom up,Arbovirus inh
CCCCOC(=O)Nc1nnc(COc2ccccc2)s1,i,30,-5,-10,0.9,-1
Cc1cc(N)n2ncc(-c3ccc(Cl)cc3)c2n1,i,32,5,0,-0.55,-3
CCc1cccc(CC)c1N(COC)C(=O)Cn1ccccc1=N,+,-86,-2,-6,0.97,0
C/C(=N\NC(=O)c1ccccc1C)c1ccc(NC(=O)c2cccs2)cc1,i,.,-13,2,-1.1,82*
CC(O)C(C(=O)OCc1ccc([N+](=O)[O-])cc1)N1C(=O)c2ccccc2C1=O (stereo not given),i,62*,-2,5,-0.25,13
O=C1c2cccc3c(N4CCCCC4)ccc(c23)C(=O)N1c1ccc(O)cc1,+,.,-9,-5,6.1*,-6
CC(=O)c1cccc(Nc2ccc(-c3ccccc3F)nn2)c1,i,11,-5,4,0.7,14
Cc1ccc(Cn2c(=N)n(CC(O)COc3ccccc3)c3ccccc32)cc1 (stereo not given),+,-58,-12,10,?,-33
CC(=O)c1c(C(C)=O)c(C)n(-c2ccc(O)cc2)c1C,i,8,-5,-2,1,-2
CN(C)c1ccc(/C=C/C(=O)c2cccc(Br)c2)cc1,+,.,-15,-5,2.9,-3
O=[N+]([O-])c1cccc(/C=N/Nc2nc(N3CCCCC3)nc(N3CCCCC3)n2)c1,i,71*,-1,-12,0.02,6
Cc1ccc(N2CC(C(=O)Nc3ccccc3C(=O)NC3CCCCC3)CC2=O)cc1 (stereo not given),i,-58,-9,-4,.,-11
CC(=O)Nc1ccc(S(=O)(=O)NCCSCc2ccco2)cc1,i,.,-12,2,0.56,4
O=C(NC1CCCCCCC1)C1CCC(CNc2c(N3CCCC3)c(=O)c2=O)CC1 (stereo not given),i,.,-9,5,.,0
O=C(CSc1nc(-c2ccccc2)nc2c1Cc1ccccc1O2)Nc1ccc(C(=O)O)cc1,i,.,-1,0,-0.53,68*
CCCN(CCC)S(=O)(=O)c1ccc(C(=O)OCCN2C(=O)c3cccc4c(N5CCOCC5)ccc(c34)C2=O)cc1,+,-89,-6,-6,6.2*,1
CC1CCc2c(sc3nn[nH]c(=O)c23)C1 (stereo not given),i,20,-4,0,4.2*,4
N#C/C(=C\N1CCN(Cc2ccc3c(c2)OCO3)CC1)c1nc2ccccc2s1,+,36,-2,-5,.,-4
O=C(N/N=C/CCc1ccccc1)c1ccccc1,i,.,-6,-7,0.71,1
C=CCNC(=O)COC(=O)c1ccc(C)c(NC(=O)c2ccco2)c1,i,73*,0,-3,-0.03,15
C(=C\c1ccc2ccccc2n1)/c1ccccc1,.,.,5,.,0.94,.
COc1ccccc1NC(=O)c1oc2ccccc2c1NC(=O)c1cc(OC)c(OC)c(OC)c1,+,-41,-6,-8,.,.
Cc1ccc2nc(NC(=O)CCNS(=O)(=O)c3cccs3)sc2c1,i,.,-13,-6,0.15,5
CC(=O)c1sc(NC(=O)c2cc(-c3ccccc3)nn2-c2ccccc2)nc1C,i,25,3,-15,-2,17
NS(=O)(=O)c1cccc2cccnc12,i,-55,-9,11,5.5*,5
SMILES,Autophagy mod,Insulin prom inh,RBBP9 inhibitor,PKD1 inh,Insulin prom up,Arbovirus inh
CCOC(=O)c1c(Nc2ccc(Cl)cc2)sc(/C=C2\C=Nc3ccccc32)c1O,+,-50,10,-6,.,-13
CCOC(=O)C1CCCN(Cc2cn[nH]c2-c2ccc(F)cc2F)C1 (stereo not given),+,.,-7,2,-0.15,-2
CCN(CC)c1ccc(C=C2C(=O)OC(c3ccccc3)OC2=O)cc1 (stereo not given),i,-312,-7,6,.,6
CC(=O)c1ccc(NC(=O)Nc2ccc3c(c2)nc(C)n3C)cc1,+,.,-2,-1,0.36,5
Cn1c(=O)c(NC2CCCCC2)c2c3c(cccc31)C(=O)c1ccccc1-2,?,i,-2,18,.,-8
CCN(CC)S(=O)(=O)c1ccc(C(=O)NCc2ccc3c(c2)OCO3)cc1,i,79*,-8,-9,-0.68,1
C(=N\N1CCN(Cc2cccc3ccccc23)CC1)/c1ccco1,+,-3,-8,0,-0.15,-26
CC(C)C1=Nc2cccc3cccc(c23)N1,i,5,8,-17,.,-1
CCCn1c(-c2ccc(F)cc2)cnc1SCC(=O)O,i,-14,-6,-1,0.42,7
FC(F)(F)c1cc(NCc2cccs2)n2ncnc2n1,i,-16,0,0,0.46,3
COc1ccc2nc(NC3=NC(c4ccccc4)CC(=O)N3)nc(C)c2c1 (stereo not given),i,16,-8,-9,-1.1,-9
Cc1cccc(C(=O)Nc2nnc(COc3ccccc3)s2)c1,+,.,-9,-10,-0.15,2
O=C(Cc1ccccc1)N/N=C/c1ccc(-c2ccc([N+](=O)[O-])cc2)o1,+,0,-8,3,0.8,-1
O=C(COC(=O)CC12CC3CC(CC(C3)C1)C2)Nc1ncc(Cl)cc1Cl,i,100*,3,-6,-0.77,14
Cc1ccc(-c2nc3cccnc3s2)cc1NS(=O)(=O)c1ccc2c(c1)OCCO2,i,.,-13,-8,1.6,-14
O=C(COC(=O)c1ccco1)NCC1CCCO1 (stereo not given),i,39,-5,5,3*,2
Cc1cc(NC(=S)N(Cc2ccc(Br)cc2)Cc2ccc(C(=O)O)cc2)ccc1Cl,i,.,-7,-5,3.8*,2
Cc1cc(C)cc(OCC(O)CN2CCN(Cc3ccc4c(c3)OCO4)CC2)c1 (stereo not given),i,?,1,-4,-0.74,-8
CC(C(=O)O)N1C(=O)c2ccccc2C1=O (stereo not given),i,37,4,-3,-0.36,3
CC(C)(C)C(=O)/C=C(\N)c1ccccn1,i,17,-1,1,0.99,3
Cc1ccc(-n2cccc2/C=C2\C(=N)N3N=C(C(C)C)SC3=NC2=O)cc1,i,-8,-16,-4,-0.07,32*
C/C(=N/NC(=O)c1ccoc1C)c1ccc(NC(=O)C2CCCC2)cc1,i,7,-3,-11,-0.38,-28
CCc1ccc(-c2csc3[n+]2CCN3C(C)=O)cc1,i,26,-2,-2,0.7,-10
CN(C)S(=O)(=O)N1CCN(S(=O)(=O)c2ccccc2)CC1,i,12,-3,-7,0.63,6
Cc1onc(-c2ccccc2)c1C(=O)NC(C)C,i,.,-5,4,0.67,18
CN(C)c1ccc(/C=C/c2ccc3ccccc3n2)cc1,.,.,-14,.,7.3*,.
Nc1ccc2nc3c(=O)n(CCc4ccccc4)c(=O)[nH]c3nc2c1,.,.,4,.,1.2,.
